Laboratory results taken from paper PMC8028158 (ACS Omega, 2021).
“Also recorded” adds a separate entry of the source.

Legend:
mouse TRPC5 = target: T1, mouse TRPC5 (Mus musculus, UniProt Q9QX29); test: Selectivity Ca2+ assay in TRPC5-expressing HEK293 cells; assay type: cell-based; conditions: 1s 50 μM; induced by 100 μM CCh; Fluo-8
T1 sequence (Q9QX29 1-975): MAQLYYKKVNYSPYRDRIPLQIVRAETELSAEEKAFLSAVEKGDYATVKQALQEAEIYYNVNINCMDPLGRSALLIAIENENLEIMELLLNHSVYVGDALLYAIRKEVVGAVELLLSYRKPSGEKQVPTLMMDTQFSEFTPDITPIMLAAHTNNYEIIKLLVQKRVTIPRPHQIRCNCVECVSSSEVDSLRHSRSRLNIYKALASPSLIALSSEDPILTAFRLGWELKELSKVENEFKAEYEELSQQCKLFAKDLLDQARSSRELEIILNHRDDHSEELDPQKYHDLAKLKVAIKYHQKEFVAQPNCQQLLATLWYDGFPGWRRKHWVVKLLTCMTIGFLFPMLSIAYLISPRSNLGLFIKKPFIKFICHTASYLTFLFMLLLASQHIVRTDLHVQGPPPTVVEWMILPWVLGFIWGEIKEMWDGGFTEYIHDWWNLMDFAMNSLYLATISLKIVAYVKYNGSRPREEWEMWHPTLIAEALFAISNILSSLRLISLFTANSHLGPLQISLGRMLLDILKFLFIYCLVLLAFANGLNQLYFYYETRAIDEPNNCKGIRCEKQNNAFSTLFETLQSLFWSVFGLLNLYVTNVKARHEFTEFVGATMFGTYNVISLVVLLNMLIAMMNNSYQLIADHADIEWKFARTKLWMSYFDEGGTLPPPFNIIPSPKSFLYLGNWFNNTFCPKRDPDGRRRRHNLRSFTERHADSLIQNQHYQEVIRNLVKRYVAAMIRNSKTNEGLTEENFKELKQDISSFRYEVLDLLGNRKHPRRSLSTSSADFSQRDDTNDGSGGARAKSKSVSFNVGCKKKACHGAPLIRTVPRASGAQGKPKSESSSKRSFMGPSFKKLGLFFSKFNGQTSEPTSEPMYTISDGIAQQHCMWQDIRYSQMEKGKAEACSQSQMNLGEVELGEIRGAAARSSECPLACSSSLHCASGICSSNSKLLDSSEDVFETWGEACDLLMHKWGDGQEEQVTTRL

TRPV1 = TRPV1 (Homo sapiens, UniProt Q8NER1); test: Selectivity Ca2+ assay in TRPV1-expressing HEK293 cells; assay type: cell-based; conditions: 1s 50 μM; Fluo-8
MKN-45 cells = test: Wound-healing migration assay; assay type: cell-based, human; conditions: 5 μM, 24 h
Outline: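 MKN-45 cells were seeded and cultured overnight, then scratched with a pipette tip and treated with test compound. The wound was imaged at 0 and 24 h. The width of the cell-free zone was measured at six positions, and relative migration distance was calculated. A positive-control compound was run alongside.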

Sequence of TRPV1 (Q8NER1 whole entry, species assumed): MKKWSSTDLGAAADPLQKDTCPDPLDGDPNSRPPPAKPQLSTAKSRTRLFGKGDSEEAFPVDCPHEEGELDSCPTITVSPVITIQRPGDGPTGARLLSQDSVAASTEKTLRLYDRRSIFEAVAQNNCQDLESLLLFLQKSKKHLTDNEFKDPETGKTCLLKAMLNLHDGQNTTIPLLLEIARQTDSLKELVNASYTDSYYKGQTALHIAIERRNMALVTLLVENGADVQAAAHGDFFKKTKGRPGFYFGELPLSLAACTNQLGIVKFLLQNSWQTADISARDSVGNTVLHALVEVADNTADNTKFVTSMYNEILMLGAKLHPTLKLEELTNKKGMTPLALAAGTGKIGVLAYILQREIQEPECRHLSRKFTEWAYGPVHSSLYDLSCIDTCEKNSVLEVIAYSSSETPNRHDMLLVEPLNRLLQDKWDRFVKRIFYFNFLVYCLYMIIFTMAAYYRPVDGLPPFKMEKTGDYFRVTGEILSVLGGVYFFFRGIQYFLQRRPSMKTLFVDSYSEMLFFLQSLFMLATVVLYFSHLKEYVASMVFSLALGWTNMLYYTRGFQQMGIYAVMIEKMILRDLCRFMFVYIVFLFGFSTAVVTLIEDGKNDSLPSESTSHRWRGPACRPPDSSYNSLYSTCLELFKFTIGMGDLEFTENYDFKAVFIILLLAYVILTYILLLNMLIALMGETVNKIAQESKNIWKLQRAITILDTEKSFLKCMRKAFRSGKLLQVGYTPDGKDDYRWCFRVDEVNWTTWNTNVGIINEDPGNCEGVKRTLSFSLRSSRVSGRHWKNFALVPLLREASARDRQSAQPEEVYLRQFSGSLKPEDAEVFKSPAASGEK

Effect on agonist-induced Ca2+ response, TRPV1 (TRPV1): did not significantly affect
Structure (SMILES): COc1cccc2sc(N(CCN(C)C)C(=O)c3ccc4c(c3)CCCC4)nc12 [Compound 1s, N-(2-(dimethylamino)ethyl)-N-(4-methoxybenzo[d]thiazol-2-yl)-5,6,7,8-tetrahydronaphthalene-2-carboxamide]
Effect on agonist-induced Ca2+ response, TRPC5 (mouse TRPC5): did not significantly affect; also recorded: no effect | MKN-45 cell migration (wound healing) (MKN-45 cells): inhibited the MKN-45 cell migration
